HTRA1 inh = HTRA1 (human) protease inhibition. Q92743. recombinant HTRA1, FP-rhodamine activity-based probe, fluorescence polarization. inhibition, % at 5.96 µM. 340,000 tested, 0.5% active. AID 504803; in the data active means inhibition above about 36%;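 further: 0% = enzyme with DMSO and 100% = wells lacking enzyme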
SIAE inh = blocks human sialic acid acetylesterase; Q9HAT2; SIAE FP-Rh probe binding, fluorescence polarization; inhibition, % at 9.66 µM; 370,000 tested, 0.69% active;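 active means inhibition above a cutoff: mean of compounds within the control limits plus 3 SD of those, cut at about 17% in these data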;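 further: 0% = plate median of compound wells and 100% = probe without SIAE protein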
Target sequence (Q9HAT2 whole entry, looked up): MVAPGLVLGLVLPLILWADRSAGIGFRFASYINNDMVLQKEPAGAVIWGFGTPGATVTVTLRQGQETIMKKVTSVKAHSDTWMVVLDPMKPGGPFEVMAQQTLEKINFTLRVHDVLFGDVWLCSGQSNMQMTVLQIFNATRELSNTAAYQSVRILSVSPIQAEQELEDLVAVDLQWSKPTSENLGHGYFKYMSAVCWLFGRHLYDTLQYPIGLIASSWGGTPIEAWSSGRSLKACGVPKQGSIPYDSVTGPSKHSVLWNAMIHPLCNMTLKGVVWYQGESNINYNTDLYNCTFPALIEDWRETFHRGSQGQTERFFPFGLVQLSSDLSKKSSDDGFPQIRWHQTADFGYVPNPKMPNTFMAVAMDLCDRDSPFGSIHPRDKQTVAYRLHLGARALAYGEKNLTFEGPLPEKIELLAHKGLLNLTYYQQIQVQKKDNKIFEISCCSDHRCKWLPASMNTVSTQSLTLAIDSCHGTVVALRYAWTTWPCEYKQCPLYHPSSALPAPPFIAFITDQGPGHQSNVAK
TCR CD3 inh = inhibitors of human TCR-CD3 interaction; inhibition, % at 9.4 µM; 360,000 tested, 0.37% active; TAMRA-labeled TCR probe fluorescence, biochemical; in the data active means inhibition above about 19%;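 further: recombinant mutant TCR 2C K166C tagged with TAMRA read by polarization; 0% = receptor in buffer alone and 100% = receptor with positive control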
mABHD4 FP = inhibitors of mouse ABHD4. Q8VD66. purified mABHD4, FP-Rh probe fluorescence polarization. inhibition, % at 8.92 µM. 370,000 tested, 0.54% active. AID 720543;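 active means inhibition exceeding the mean over every tested compound plus 3 SD, cut at about 30% in these data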;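 further: 0% = plate median of compound wells and 100% = S159A mutant with DMSO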
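Assay system: mABHD4 protein; medium: HEPES pH 7.0, NaCl, Pluronic buffer; dosing: 8.92 µM, single dose; schedule: 45 min + 60 min at 25 °C; signal: FP readout, ex 525 nm / em 598 nm; read-out: normalized percent inhibition of probe labeling; repeats: single replicate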
DDE Tn7 FP inh = disrupts Tn7 cyclic peptide binding to fibrin D-Dimer-E complex | FP displacement of FITC-Tn7 peptide from fibrin DD(E); 0% = median of compound wells per plate | inhibition, % at 8.3 µM | 370,000 tested, 0.13% active | AID 720508 | P02675;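 active means inhibition above the mean of compounds falling within the control limits plus 3 SD of them, cut at about 14% in these data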;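 further: 0% = plate median of compound wells and 100% = 10 µM Aha-Tn7 peptide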
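Assay system: Fibrin-DD(E) protein isolated from polymerized human fibrin clots; read-out basis: percent inhibition; medium: Tris/NaCl/CaCl2 buffer, pH 7.8; signal: FP measurement; incubation: 10 min plus 3 h, room temperature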
DDE Tn6 FP inh = disrupts Tn6 cyclic peptide binding to fibrin D-Dimer-E complex. P02675. 370,000 tested, 0.21% active. Fibrin DD(E) TRITC-Tn6 fluorescence polarization displacement. inhibition, % at 8.3 µM. AID 720509;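 active means inhibition above a per-campaign cutoff: mean of compounds within control limits plus 3 SD, cut at about 15% in these data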;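 further: 0% = median of all compound wells on the plate and 100% = blocking peptide control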
SIAE confirm = human SIAE inhibition, confirmation; shares compounds with SIAE inh; SIAE FP-Rh activity-based probe, fluorescence polarization; AID 1117263; 2,300 tested, 13% active; inhibition, % at 9.66 µM;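 active means mean inhibition of the replicates above the hit cutoff set in the primary screen, cut at about 17% in these data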;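 further: 0% = SIAE with DMSO and probe and 100% = probe without SIAE; inhibitors lower polarization as more probe stays unbound to SIAE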
* marks the source's active call; other numbers are inactive results; nt = no result shown. The list is not random: actives were taken first. Their share in the collection is about 1.8%.

SMILES	HTRA1 inh	SIAE inh	TCR CD3 inh	mABHD4 FP	DDE Tn7 FP inh	DDE Tn6 FP inh	SIAE confirm
COc1ccc(N2CC(C(=O)N3CCOCC3)CC2=O)cc1 (configuration not stated)	2	8	-1	-8	-7	3	nt
O=C(CNS(=O)(=O)c1ccc(Br)s1)N1CCN(c2ccccn2)CC1	nt	-2	nt	5	-2	-1	nt
N=C(N)CCCOc1ccccc1-c1ccccc1	-3	20*	3	5	-15	3	-2
O=C(NCCCN1CCOCC1)c1sc2cc(Cl)ccc2c1Cl	3	21*	2	0	5	1	2
CC(=O)C1(C(=O)NCc2ccccc2)CC(c2ccccc2C(F)(F)F)=NO1 (configuration not stated)	nt	7	nt	1	-2	0	nt
CCC(=O)Oc1ccc(C/C(=N\O)c2ccc(O)cc2O)o1	23	37*	0	16	-1	-1	28*
C=CCOC(=O)C1=C(C)N=c2sc(=C3C(=O)N(CC(=O)O)c4ccccc43)c(=O)n2C1c1ccc(OC)cc1 (configuration not stated)	nt	5	nt	18	4	1	nt
O=C1C(CSCc2ccccc2)NC(=S)N1c1ccccc1 (configuration not stated)	nt	100*	-2	-2	-4	3	-83
O=S1(=O)CC2c3ccc(F)cc3CN2CN1C1CCCC1 (configuration not stated)	nt	2	nt	-17	0	0	nt
COc1ccc(C(=O)C(=O)N2CCN(C(=O)c3ccccc3C(F)(F)F)CC2)cc1OC	nt	22*	1	0	3	-1	0
CN(C)c1cccc2c(S(=O)(=O)NC(=O)[C@H]3O[C@@H](n4cnc5c(N)ncnc54)[C@H](O)[C@@H]3O)cccc12	nt	56*	10	7	-3	-2	53*
COc1ccccc1C(=O)NC1CCCCN(Cc2cccc(C(F)(F)F)c2)C1=O (configuration not stated)	nt	-2	nt	-1	5	7	nt
Cc1cccc(OCCC(=O)NNC(=O)Cn2nc(C)cc2C)c1	-1	-6	-4	-2	-2	-9	nt
O=C(OCc1cn(Cc2cccc(F)c2)nn1)N1CCCCC1	nt	5	nt	0	4	3	nt
O=C(N/N=C/c1cn(-c2ccccc2)nc1-c1ccccc1)c1ccco1	-44	21*	-2	-14	12	-6	3
O=C(NC1CCCCC1)c1sc(=S)n2c1[nH]c(=O)c1ccccc12	3	-10	1	25	-7	1	nt
C=CCNC(=O)c1ccc(-c2nc3ccccc3nc2-c2ccccc2)cc1	-24	33*	3	-8	-9	5	-1
CCc1nnn2c1Cn1c3ccccc3c(=O)n1[C@@H](C)C2	nt	-3	nt	3	3	4	nt
Cc1ccc(OCCn2cc(/C=N/NC(=O)c3ccncc3)c3ccccc32)cc1	-11	29*	-7	-3	-5	-9	-1
CCN(CC)c1ccc(/C=N/NC(=O)c2nnn(-c3nonc3N)c2-c2ccc(C)cc2)cc1	1	25*	-2	1	-3	11	4
CCc1ccc(CNC(=O)CCS(=O)(=O)Cc2ccccc2F)cc1	-7	20*	0	-7	5	-2	4
O=C(Nc1nncs1)c1c(F)c(F)c(F)c(F)c1F	-6	20*	0	6	0	0	1
COc1cc(NC(=O)c2ccccc2)c(C)cc1NC(=O)CSc1nnc(-c2ccccc2F)n1-c1ccc(C)cc1	nt	-1	nt	-9	-9	3	nt
C=CCn1c(SCC(=O)C(C)(C)C)nnc1-c1ccc(Cl)cc1	nt	0	nt	2	-3	-5	nt
CCCCOc1ccc(C2OC34CCCCC3C(C#N)(C#N)C2(C#N)C(=N)O4)cc1 (configuration not stated)	25	nt	nt	nt	nt	nt	nt
c1coc(C2=Nc3cccc4cccc(c34)N2)c1	5	23*	8	6	1	-4	8
CCCCC(CCC(=O)Nc1cccc([N+](=O)[O-])c1)C(=O)O (configuration not stated)	8	-1	2	10	0	6	nt

Screening results from PubChem.
